The record followed here is ChEMBL document CHEMBL1141376, “New fluorescent adenosine A1-receptor agonists that allow quantification of ligand-receptor interactions in microdomains of single living cells” (J Med Chem, 2007).

Test [1] deals with T1, Adenosine receptor A1 (Homo sapiens) (UniProt P30542).
T1 sequence (whole entry): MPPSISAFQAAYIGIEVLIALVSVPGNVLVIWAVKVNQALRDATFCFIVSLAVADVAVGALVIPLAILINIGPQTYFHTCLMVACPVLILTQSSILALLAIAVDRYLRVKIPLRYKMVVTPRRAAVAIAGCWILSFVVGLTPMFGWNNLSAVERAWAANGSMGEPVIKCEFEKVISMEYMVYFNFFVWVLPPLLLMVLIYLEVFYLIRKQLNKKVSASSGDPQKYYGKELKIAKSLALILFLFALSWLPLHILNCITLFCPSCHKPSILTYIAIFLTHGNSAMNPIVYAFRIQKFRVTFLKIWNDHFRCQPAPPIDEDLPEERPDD
Briefly: (§1) Agonist activity at adenosine A1 receptor assessed as inhibition of forskolin-stimulated [3H]cAMP accumulation in CHO cells. Format: functional, cell-based. Conditions: concentration not given here. The gist of the method:
(§2)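 Clonal CHO cells stably expressing human A1 (CHO-A1H) or human A3 (CHO-A3) grown to confluence in 24-well dishes. Labelled with [3H]adenine 2 h at 37 °C in HEPES-buffered Hank's, washed, rolipram 10 µM 15 min. Agonist 5 min, then forskolin 3 µM a further 10 min. Stopped with HCl; [3H]-cAMP isolated on alumina columns, scintillation counted. pEC50 from sigmoidal fits; triplicate determinations.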
(In general: Changes in cAMP serve as a functional read-out for many G protein-coupled receptors.)

The target of test [2] is T2, Adenosine receptor A1 (Homo sapiens, UniProt P30542).
T2 sequence (P30542 whole entry): T1 sequence (whole entry)
The test is described as §1. Format: functional, cell-based. The gist of the method:
as §2

Test [3] deals with T1, Adenosine receptor A1 (Homo sapiens). Kind of test: (§3) Displacement of [3H]DPCPX from human adenosine A1 receptor in CHO cells. Format: cell-based. Conditions: concentration not given here. An outline of the steps: (§4)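 Whole confluent CHO-A1H cells in serum-free DMEM/F12 with competing ligand plus [3H]-DPCPX 1 nM final, 2 h at 37 °C in 5% CO2. Nonspecific binding with 10 µM XAC. Washed twice with cold PBS, scintillant added, counted.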
In general terms: Displacement assays read how much labelled ligand stays bound in the presence of the test substance.

In test [4] the target is T2, Adenosine receptor A1. Described as §3. Format: cell-based. An outline of the steps: as §4
In test [5] the target is T1, Adenosine receptor A1 (Homo sapiens). Kind of test: Ratio of pEC50 to pKd at human adenosine A1 receptor in CHO cells. The test is classed as cell-based. An outline of the steps: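 Derived as the difference between -log EC50 from forskolin (3 µM)-stimulated [3H]-cAMP inhibition in CHO-A1H cells and -log KD from inhibition of 1 nM [3H]-DPCPX binding to intact CHO-A1H cells.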

The target of the next test is Adenosine receptor A2a (Homo sapiens, UniProt P29274). Kind of test: Activity at human adenosine A2A receptor assessed as stimulation of [3H]cAMP accumulation in CHO cells. Format: functional, cell-based.
A further test has as its target T3, Adenosine receptor A2b (Homo sapiens, UniProt P29275).
T3 sequence (P29275 whole entry): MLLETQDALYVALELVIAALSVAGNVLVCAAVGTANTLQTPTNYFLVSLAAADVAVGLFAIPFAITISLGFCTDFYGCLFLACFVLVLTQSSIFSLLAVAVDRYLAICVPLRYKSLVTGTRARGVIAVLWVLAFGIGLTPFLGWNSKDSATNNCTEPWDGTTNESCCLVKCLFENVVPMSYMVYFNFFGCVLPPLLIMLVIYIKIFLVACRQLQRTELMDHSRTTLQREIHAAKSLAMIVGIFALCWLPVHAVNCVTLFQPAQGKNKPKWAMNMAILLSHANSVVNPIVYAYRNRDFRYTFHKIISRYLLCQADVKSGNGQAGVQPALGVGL
Briefly: Activity at human adenosine A2B receptor assessed as stimulation of [3H]cAMP accumulation in CHO cells. Format: functional, cell-based. The gist of the method: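 CHO cells expressing human A2B receptor, confluent in 24-well dishes, [3H]adenine-labelled 2 h at 37 °C in HEPES-buffered Hank's, then rolipram 10 µM 15 min. Agonist added 10 min without forskolin. HCl termination, alumina-column isolation of [3H]-cAMP, scintillation counting. pEC50 by sigmoidal curve fitting; each experiment in triplicate.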

Test [6] deals with T2, Adenosine receptor A1. Briefly: Activity at human adenosine A1 receptor assessed as inhibition of forskolin-stimulated cAMP accumulation in CHO cells. Format: functional, cell-based. An outline of the steps: as §2
Another test addresses T4, Adenosine receptor A3 (Homo sapiens, UniProt P0DMS8).
T4 sequence (P0DMS8 whole entry): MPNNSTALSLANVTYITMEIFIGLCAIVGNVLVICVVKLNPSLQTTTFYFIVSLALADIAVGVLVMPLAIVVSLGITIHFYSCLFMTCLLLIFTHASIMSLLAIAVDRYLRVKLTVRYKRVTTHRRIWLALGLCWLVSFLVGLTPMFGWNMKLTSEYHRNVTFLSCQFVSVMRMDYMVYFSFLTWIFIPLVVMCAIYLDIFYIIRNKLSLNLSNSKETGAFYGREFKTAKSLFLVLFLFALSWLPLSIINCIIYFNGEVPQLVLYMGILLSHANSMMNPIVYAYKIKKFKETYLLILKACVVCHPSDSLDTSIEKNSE
Kind of test: Activity at human adenosine A3 receptor assessed as inhibition of forskolin-stimulated cAMP accumulation in CHO cells. Format: functional, cell-based. The gist of the method: as §2

Chain of Adenosine receptor A2a (P29274 whole entry): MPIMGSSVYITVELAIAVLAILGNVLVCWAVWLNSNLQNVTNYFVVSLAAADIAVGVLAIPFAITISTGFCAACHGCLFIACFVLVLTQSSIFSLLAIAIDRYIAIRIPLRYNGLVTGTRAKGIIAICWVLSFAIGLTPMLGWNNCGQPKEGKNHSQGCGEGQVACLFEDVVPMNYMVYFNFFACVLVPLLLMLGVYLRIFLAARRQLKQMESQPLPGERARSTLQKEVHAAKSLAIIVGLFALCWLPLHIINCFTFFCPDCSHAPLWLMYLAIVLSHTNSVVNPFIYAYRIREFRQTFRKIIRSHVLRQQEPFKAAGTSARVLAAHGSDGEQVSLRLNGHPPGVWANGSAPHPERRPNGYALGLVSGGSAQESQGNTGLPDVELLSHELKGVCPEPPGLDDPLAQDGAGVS

Consider `O=C(CCCCCNC(=O)COc1ccc(/C=C/C2=[N+]3C(=Cc4ccc(-c5cccs5)n4[B-]3(F)F)C=C2)cc1)NCCCCNc1ncnc2c1ncn2[C@@H]1O[C@H](CO)[C@@H](O)[C@H]1O`, for which the values for the inhibition in test [1] and in test [3] were 96% and 48.1%, respectively. Besides, the EC50 – broadly, the concentration giving half of the maximal effect – at Adenosine receptor A1 [2] is 5.13 nM. At Adenosine receptor A1 [4], the Kd (usually the free concentration of one partner at which half of the binding sites on the other are occupied at equilibrium, for simple one-to-one binding) is 224 nM. Moreover, in test [5], the Ratio came to 1.64.
Consider `CCNC(=O)[C@H]1O[C@@H](n2cnc3c(NCCCCCCCCNC(=O)CCCCCNC(=O)COc4ccc(/C=C/C5=[N+]6C(=Cc7ccc(-c8cccs8)n7[B-]6(F)F)C=C5)cc4)ncnc32)[C@H](O)[C@@H]1O`, for which, in test [1], the inhibition (commonly how much of the control response was suppressed) amounted to 77%. Besides, the EC50 at Adenosine receptor A1 [2] was 12 nM.
As for `CCNC(=O)[C@H]1O[C@@H](n2cnc3c(NCCCNC(=O)CCCCCNC(=O)COc4ccc(/C=C/C5=[N+]6C(=Cc7ccc(-c8cccs8)n7[B-]6(F)F)C=C5)cc4)ncnc32)[C@H](O)[C@@H]1O`, the values for the inhibition in test [1] and in test [3] were 92% and 50.9%, respectively. At Adenosine receptor A1 [2], the EC50 was 0.692 nM. This molecule gave a Kd on Adenosine receptor A1 [4] of 245 nM. Moreover, the Ratio in test [5] was found to be 2.55.
With `CCNC(=O)[C@H]1O[C@@H](n2cnc3c(N)ncnc32)[C@H](O)[C@@H]1O`, the inhibition in [1] was found to be 98%; in test [3] it was 83.3%.
Consider `CCNC(=O)[C@H]1O[C@@H](n2cnc3c(NCCCCNC(=O)CCCCCNC(=O)COc4ccc(/C=C/C5=[N+]6C(=Cc7ccc(-c8cccs8)n7[B-]6(F)F)C=C5)cc4)ncnc32)[C@H](O)[C@@H]1O`, for which the inhibition was 99% in test [1] and 49.3% in [3]. Also, the EC50 was 3.39 nM at Adenosine receptor A1 [2]; 174 nM at Adenosine receptor A2a; 2040 nM on Adenosine receptor A2b; 3.39 nM at Adenosine receptor A1 [6]; 2.69 nM at Adenosine receptor A3. The molecule further had a Kd on Adenosine receptor A1 [4] of 158 nM. Also, the Ratio in [5] worked out at 1.67.
In the case of `CCNC(=O)[C@H]1O[C@@H](n2cnc3c(NCCCCCNC(=O)CCCCCNC(=O)COc4ccc(/C=C/C5=[N+]6C(=Cc7ccc(-c8cccs8)n7[B-]6(F)F)C=C5)cc4)ncnc32)[C@H](O)[C@@H]1O`, the inhibition in [1] is 96%. In addition, on Adenosine receptor A1 [2], the EC50 is 0.708 nM.
